We go through one molecule from ChEMBL document CHEMBL5030529, “Rationally Modified Antimicrobial Peptides from the N-Terminal Domain of Human RNase 3 Show Exceptional Serum Stability” (J Med Chem, 2021).

The test system of data set [1] is Acinetobacter baumannii. Briefly: Antimicrobial activity against clinical isolate Acinetobacter baumannii 3878 assessed as bacterial growth inhibition incubated in presence of serum for 24 hrs. In kind it is functional. The procedure, abridged:
(§1)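 Broth microdilution in polypropylene plates in Mueller-Hinton medium, inoculum 5 × 10^5 CFU/mL, 37 °C for 24 h. […] MIC is the lowest peptide concentration with no growth. Values are the mean of three independent studies.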

Data set [2] relates to Cell membrane. Briefly: Induction of membrane depolarization in Escherichia coli at 0.4 uM incubated 20 to 30 mins under dark by Eclipse fluorescence spectrometry. The note with it: time 20-30 min. In kind it is subcellular. The gist of the method: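 Exponential-phase E. coli (OD 0.2–0.4) was washed in 5 mM HEPES, 20 mM glucose, 100 mM KCl, pH 7.2, and resuspended to OD 0.05. DiSC3(5) was added at 0.4 μM final and equilibrated in the dark for 20–30 min to a stable baseline. Peptide was then added and dye release was followed by fluorescence at ex 625 nm / em 666 nm.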

Data set [3] in a line: Retention time of the compound by HPLC analysis. In kind it is physicochemical. The gist of the method:
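Analytical RP-HPLC on a C18 column (4.6 × 50 mm, 3 μm) with a linear gradient of 0–60% acetonitrile (0.036% TFA) into water (0.045% TFA) over 15 min. Flow was 1 mL/min with UV detection at 220 nm.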

Data set [4] has as its system Acinetobacter baumannii. The data set can be described thus: Antimicrobial activity against Acinetobacter baumannii assessed as bacterial growth inhibition incubated for 24 hrs.
Data set [5] concerns Escherichia coli. Briefly: Antimicrobial activity against clinical isolate Escherichia coli cf073 assessed as bacterial growth inhibition incubated in presence of serum for 24 hrs. In kind it is functional. The gist of the method: as §1
The test system of the next data set is Pseudomonas sp. Briefly: Antimicrobial activity against Pseudomonas sp assessed as bacterial growth inhibition incubated in presence of serum for 24 hrs. In kind it is functional. The gist of the method: as §1
For data set [6], the system named is Salmonella typhimurium. The data set can be described thus: Antimicrobial activity against clinical isolate Salmonella typhimurium 365 assessed as bacterial growth inhibition incubated in presence of serum for 24 hrs. In kind it is functional, Salmonella enterica subsp. enterica serovar Typhimurium. The note with it: Salmonella enterica. The procedure, abridged: as §1

Data set [7] can be described thus: Hemolytic activity in horse RBC assessed as hemolysis at 250 uM relative to control. In kind it is ADME, tissue-based, Equus caballus. The note with it: erythrocyte. The gist of the method:
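Horse erythrocytes were diluted 10-fold in PBS and washed by three spins at 800g. They were incubated with peptides for 4 h at 37 °C, and supernatant absorbance was read at 540 nm. Percent hemolysis is relative to total lysis with 1% Triton X-100. Values are the mean of three independent studies.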

Data set [8] relates to Cell membrane. Briefly: Induction of membrane damage in Escherichia coli assessed as loss of membrane integrity by measuring blebs at 10 uM incubated for 2 hrs by Electron scanning microscopy. In kind it is subcellular. The gist of the method: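 E. coli was grown in LB at 37 °C to OD600 0.4 and exposed to 10 μM peptide for 2 h at room temperature. Cells were collected on 0.1 μm filters, fixed in 2.5% glutaraldehyde in cacodylate buffer pH 7.4 and post-fixed in 1% OsO4. Samples were dehydrated in ethanol, coated with gold–palladium and imaged at 15 kV.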

In another data set the test system is MRC5. Briefly: Cytotoxicity against human MRC5 cells assessed as cell growth inhibition measured after 4 hrs by MTT assay. In kind it is cell-based. The settings on record: MRC5, 4 h. The procedure, abridged: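 MRC-5 fibroblasts were grown in MEMα with 10% FBS, seeded at 3 × 10^4 cells/well and left overnight to adhere. Cells were exposed to two-fold peptide serial dilutions for 4 h, then given medium with MTT at 0.4 mg/mL for 150 min. Formazan was dissolved in DMSO and read at 600 nm. Values are the mean of three independent studies.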
On the technique in general: Tetrazolium dyes change colour on reduction, which living cells bring about.

Data set [9] concerns Pseudomonas aeruginosa. The data set can be described thus: Antimicrobial activity against clinical isolate Pseudomonas aeruginosa 827651 assessed as bacterial growth inhibition incubated in presence of serum for 24 hrs. In kind it is functional. The gist of the method:
as §1

Data set [10] has as its system Escherichia coli. Briefly: Antimicrobial activity against Escherichia coli assessed as bacterial growth inhibition incubated for 24 hrs.
Data set [11] has as its system Acinetobacter baumannii. Briefly: Antimicrobial activity against clinical isolate Acinetobacter baumannii 3862 assessed as bacterial growth inhibition incubated in presence of serum for 24 hrs. In kind it is functional. The procedure, abridged:
as §1

Data set [12] can be described thus: Stability in human serum assessed as half life by LC-MS analysis. In kind it is ADME, cell-free. The gist of the method: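 1 mM peptide stocks in water were mixed 1:1 (v/v) with human serum. Aliquots were taken at set times and digestion was stopped by acetonitrile precipitation. Serum proteins were removed by centrifugation, and intact peptide and fragments in the supernatant were analysed by LC–MS. Half-life values are the mean of three independent studies.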

Data set [13] concerns Escherichia coli. Briefly: Antimicrobial activity against clinical isolate Escherichia coli 116878 assessed as bacterial growth inhibition incubated in presence of serum for 24 hrs. In kind it is functional. The gist of the method: as §1
Data set [14] deals with Pseudomonas aeruginosa. Briefly: Antimicrobial activity against clinical isolate Pseudomonas aeruginosa 827632 assessed as bacterial growth inhibition incubated in presence of serum for 24 hrs. In kind it is functional. The gist of the method: as §1
Another data set has as its system Shigella flexneri. Briefly: Antimicrobial activity against Shigella flexneri assessed as bacterial growth inhibition incubated in presence of serum for 24 hrs. In kind it is functional. The gist of the method: as §1
Data set [15] deals with Acinetobacter baumannii. Briefly: Antimicrobial activity against clinical isolate Acinetobacter baumannii 3879 assessed as bacterial growth inhibition incubated in presence of serum for 24 hrs. In kind it is functional. The procedure, abridged:
as §1

Data set [16] deals with Salmonella typhimurium. Briefly: Antimicrobial activity against clinical isolate Salmonella typhimurium 324 assessed as bacterial growth inhibition incubated in presence of serum for 24 hrs. The settings on record: Salmonella enterica. In kind it is functional, Salmonella enterica subsp. enterica serovar Typhimurium. The gist of the method:
as §1

A further data set has as its system Salmonella enterica. The data set can be described thus: Antimicrobial activity against Salmonella enterica assessed as bacterial growth inhibition incubated in presence of serum for 24 hrs. In kind it is functional. The gist of the method: as §1
The subject of data set [17] is Acinetobacter baumannii. The data set can be described thus: Antimicrobial activity against clinical isolate Acinetobacter baumannii 3880 assessed as bacterial growth inhibition incubated in presence of serum for 24 hrs. In kind it is functional. The gist of the method: as §1

Usually MIC stands for the least concentration at which growth counts as inhibited. In general, IC50 refers to the point on the concentration scale where inhibition reaches its midpoint. A word on the half-life: it is how long it takes for the measured level to halve.

Structures are written as SMILES. Converted amounts (≈) assume the structure as drawn. The source made the active and inactive calls. No cut-off for these calls is given here.

As to `CC[C@H](C)[C@H](NC(=O)[C@H](C)NC(=O)[C@H](CCCN)NC(=O)[C@H](CCSC)NC(=O)[C@H](C)NC(=O)[C@@H](NC(=O)[C@@H](NC(=O)[C@H](CCCN)NC(=O)[C@@H]1CCCN1C(=O)[C@H](CO)NC(=O)[C@@H](NC(=O)[C@H](Cc1c[nH]cn1)NC(=O)[C@H](CCC(N)=O)NC(=O)[C@@H](NC(=O)[C@H](C)NC(=O)[C@H](Cc1ccccc1)NC(=O)[C@H](Cc1c[nH]c2ccccc12)NC(=O)[C@H](CCC(N)=O)NC(=O)[C@H](C)NC(=O)[C@H](CCCN)NC(=O)[C@@H](NC(=O)[C@H](Cc1ccccc1)NC(=O)[C@H]1CCCN1C(=O)[C@@H](N)CCCN)[C@@H](C)O)[C@@H](C)CC)[C@@H](C)CC)[C@@H](C)O)[C@@H](C)CC)C(=O)N[C@@H](CC(N)=O)C(=O)N[C@@H](CC(N)=O)C(=O)N[C@@H](Cc1ccc(O)cc1)C(=O)N[C@@H](CCCN)C(=O)N[C@@H](Cc1c[nH]c2ccccc12)C(=O)N[C@@H](CCCN)C(=O)O`, the MIC is 0.78 µM in the data set with Acinetobacter baumannii [1]; 12.5 µM (≈ 43.8 µg/mL) with Acinetobacter baumannii [4]; 6.25 µM in the data set on Escherichia coli [5]; 1.56 µM with Pseudomonas sp.; 25 µM in the data set on Salmonella typhimurium [6]; 25 µM in the data set with Pseudomonas aeruginosa [9]. In addition, the MIC in the data set on Escherichia coli [10] was 3.13 µM (≈ 11 µg/mL); in the data set with Acinetobacter baumannii [11], 1.56 µM; in the data set with Escherichia coli [13] it was 25 µM; in the data set with Pseudomonas aeruginosa [14], greater than 100 µM; in the data set on Shigella flexneri, 50 µM; in the data set on Acinetobacter baumannii [15] it was 3.13 µM. The minimum inhibitory concentration (MIC) in the data set with Salmonella typhimurium [16] turned out to be 25 µM; in the data set with Salmonella enterica, 50 µM; with Acinetobacter baumannii [17], 12.5 µM. Further, the result in the data set on Cell membrane [2] and with Cell membrane [8] was Active. In [3], this molecule came in with a Retention_time of 10.9 min. For the same molecule, in data set [7], the Activity came to 1.1%. Also, in the data set with MRC5, the half-maximal inhibitory concentration (IC50) turned out to be 230 µM. In addition, the half-life in data set [12] was greater than 8 h.
